Compound activity from PubChem BioAssay.
Lung fibro prol – blocks proliferation of human lung fibroblasts | LL 47 human lung fibroblast viability, ATP luminescence; hits give low values | 85,000 tested, 1.1% active | viability, % at 10 µM;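 active = viability at or below 50% in the single dose screen; inactive = viability above 50%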;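 note: compound exposure lasted 72 h before the ATP readout; 100% = median luminescence of untreated cell-only wells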
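Test system: LL 47 human lung fibroblasts / Incubation: 72 h compound exposure at 37 °C after overnight plating / Technique: luminescent ATP detection, CellTiter-Glo / Compound dosing: 0.1% DMSO in all compound wells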
Ecoli tolC – growth inhibitors of E. coli BW25113 tolC mutant; growth inhibition, % at 10 µM (by protocol); OD615; AID 573; 65,000 tested, 2.2% active;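 active = growth inhibition at or above a cutoff equal to the mean over every tested compound plus 3 SD, cut at about 60% in these data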;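 note: growth measured after 20 h incubation at 37 °C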
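Material: E. coli BW25113 ΔtolC::kan, tolC deletion mutant strain. Measure: percent growth inhibition. Schedule: 37 °C, 20 h exposure. Doses: single-point testing at 10 µM. Signal: A615 absorbance measurement. Buffer or medium: kanamycin-containing LB broth (50 µg/mL).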
H69AR growth 86K – growth inhibitors of human H69AR lung tumor cells; H69AR lung tumor viability, ATP luminescence, 72 h; hits give low values; viability, % at 10 µM; 85,000 tested, 6% active; AID 598;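 active = viability at or below 40%; inactive = viability above 40%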;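 note: multidrug resistant small cell line overexpressing MRP-1 efflux transporter; 100% = mean luminescence of untreated control wells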
HUVEC inhibit – inhibitors of human endothelial cell proliferation. HUVEC proliferation, CellTiter-Glo luminescence, 72 h; hits give low values. viability, % at 10 µM (by protocol). 86,000 tested, 1.1% active;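 active = viability at or below 30%; inactive = viability above 30%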;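 note: 100% = median luminescence of DMSO-only cell control wells on each plate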
Jurkat viability – cytotoxic compounds reducing Jurkat cell viability; 56,000 tested, 1.2% active; AID 463; Jurkat E6.1 viability, ATP luminescence, 48 h; inhibition, % at 4 µM;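 active = inhibition above the mean inhibition of all tested compounds plus 3 SD, cut at about 28% in these data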
Ecoli WT expand – E. coli BW25113 growth inhibition, expanded screen | 98,000 tested, 0.15% active | growth inhibition, % at 100 µM | OD600 absorbance | AID 710;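 active = growth inhibition above about 50% at one test dose, limit read from the data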;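 note: growth measured after 20 h incubation at 37 °C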
Numbers without * were called inactive; x = no result shown. An excerpt weighted towards active compounds, which were near 6.4% of everything screened.

SMILES | Lung fibro prol | Ecoli tolC | H69AR growth 86K | HUVEC inhibit | Jurkat viability | Ecoli WT expand
O=C(c1cc2nc(-c3ccco3)cc(C(F)(F)F)n2n1)N1CCN(Cc2ccccc2)CC1 | 101.1 | x | 106.0 | 91.7 | x | -9.0
Cc1oc2c(C)c3oc(=O)c4c(c3cc2c1C)CCCC4 | x | 0.0 | 13.6* | 81.1 | -1.1 | -3.0
C=CCn1c(SCC(=O)N(C)C2CCS(=O)(=O)C2)nnc1-c1ccncc1 (configuration not stated) | x | x | x | x | x | 6.0
Cc1cc2oc(=O)cc(CN3CCCCC3C)c2c(C)c1Cl (configuration not stated) | 89.8 | 41.6 | 79.2 | 83.0 | 5.8 | -6.0
CCOC(=O)c1c(NC(=O)C(F)(OC)C(F)(F)F)sc(C(=O)N2CCCCC2)c1C (configuration not stated) | 87.0 | 77.7* | 71.5 | 94.4 | 5.1 | -9.0
Cc1c(C(=O)Nc2ccc3c(c2)OCCO3)sc2nc(-c3ccccc3)cn12 | 84.8 | 45.7 | 37.8* | 51.3 | 19.5 | x
CC(C)CNS(=O)(=O)c1ccc(CCC(=O)Nc2ccc3c(c2)OCCO3)cc1 | x | x | x | x | x | -6.0
Cn1c(=O)c2c(SC3CCCC3)nc(CC(C)(C)C)nc2n(C)c1=O | x | -16.3 | x | x | -6.6 | x
Cc1[nH]c(C(=O)N2CCCCC2)c(C)c1C(=O)NC1CCCCC1 | 104.7 | -34.4 | 86.1 | 93.0 | -2.9 | x
Cc1ccc2cc3c(NC(=O)c4ccco4)nn(C)c3nc2c1 | 102.3 | 3.8 | 35.4* | 74.9 | 2.9 | -7.0
Cc1ccc2nc(NCCO)nc(-c3ccccc3)c2c1 | 76.5 | 5.9 | 24.9* | 69.3 | 10.0 | 7.0
CN1CCCCCC1=NC1=C(C#N)CCCC1 | 103.4 | -6.5 | 85.6 | 93.5 | -4.8 | 8.0
Clc1cccc(N2CCN(Cc3nc(-c4ccccc4)no3)CC2)c1 | 96.0 | 20.4 | 102.2 | 98.9 | -0.2 | 1.0
O=C1c2cccc3c(N4CCCCC4)ccc(c23)C(=O)N1c1ccc(Cl)cn1 | 98.0 | x | 31.3* | 78.7 | x | x
O=C(CNC(=O)c1ccc([N+](=O)[O-])cc1)c1ccccc1 | x | x | x | x | x | -2.0
CCOc1cc(NC(=O)c2ccco2)c(OCC)cc1NC(=O)COc1ccccc1C | 56.8 | -5.8 | 19.8* | 61.9 | -5.4 | x
O=C(NCCOC(=O)c1ccc(Cl)cc1)c1cccnc1 | 99.2 | x | 97.0 | 89.7 | x | 1.0
COc1cccc(OC)c1/C(O)=C(\C#N)c1nc2ccccc2[nH]1 | 91.4 | 0.8 | 26.5* | 88.0 | 11.0 | 2.0
N#Cc1c(NC(NC(=O)c2ccco2)C(=O)c2ccccc2)sc2c1CCCC2 (configuration not stated) | 95.3 | 65.5* | 100.2 | 85.0 | 5.8 | -3.0
CCC(C)Nc1c2c(nc3c(-c4ccccc4)c(C)nn13)CCC2 (configuration not stated) | 97.3 | x | 29.7* | 93.8 | x | 0.0
CC(C)Cc1ccc(C(C)C(=O)OCC(=O)c2c[nH]c3ccccc23)cc1 (configuration not stated) | 97.5 | x | 39.0* | 84.1 | x | -11.0
Cc1ccc2c(CC(=O)Nc3ccc(N4CCN(C)CC4)cc3C)coc2c1 | 69.1 | 5.5 | 21.7* | 15.3* | -0.7 | 0.0
O=C(c1ccco1)N1CCN(C(c2ccccc2)c2nnnn2C2CCCC2)CC1 (configuration not stated) | 100.8 | x | 91.0 | 108.0 | x | x
O=C1CC(O)(C(F)(F)F)Oc2c1ccc1ccccc21 (configuration not stated) | 103.9 | 96.6* | 91.0 | 67.1 | -0.9 | 35.0
CCCc1nc(-c2cc3ccc(C)cc3[nH]c2=O)no1 | 99.4 | -2.4 | 101.4 | 93.8 | x | -14.0
SMILES | Lung fibro prol | Ecoli tolC | H69AR growth 86K | HUVEC inhibit | Jurkat viability | Ecoli WT expand
O=C(c1nc(-c2ccccc2)n(-c2ccccc2)n1)N1CCN(S(=O)(=O)c2ccccc2)CC1 | 97.6 | 6.5 | 85.0 | 92.7 | -7.1 | -9.0
CCn1cc(C(=O)O)c(=O)c2cc3c(cc21)OCO3 | x | 100.0* | x | x | x | x
Cc1occc1C(=O)NNC(=O)NC12CC3CC(CC(C3)C1)C2 | x | x | x | x | x | 4.0
CCOC(=O)c1ccccc1NC(=O)CSc1nnnn1C1CCCCC1 | 94.5 | 72.2* | 78.1 | 90.6 | 5.1 | -11.0
CCC(CC)C(=O)NCc1ccccc1Cl | 88.3 | -0.3 | 100.4 | 88.5 | -2.4 | -5.0
CCOC(=O)c1c(C2COc3ccccc3O2)csc1NC(=O)c1ccco1 (configuration not stated) | 102.0 | -4.2 | 30.7* | 82.6 | -3.8 | 1.0
Cc1ccc(NCc2nnc(SCc3ccc(C#N)cc3)n2Cc2ccco2)c(C)c1 | 84.8 | 61.0* | 73.4 | 104.7 | 8.0 | -18.0
COc1cccc(C2c3c(oc4ccc(Cl)cc4c3=O)C(=O)N2c2cc(C)on2)c1OC (configuration not stated) | 71.9 | -3.0 | 6.6* | 54.5 | 2.3 | -12.0
CCCCOC(=O)c1ccc(NC(=O)c2cnccn2)cc1 | 93.0 | 4.7 | 80.0 | 108.4 | 5.6 | 2.0
CCOc1ccc(C2=Nn3c(nnc3-c3ccccn3)SC2)cc1 | 94.0 | 20.9 | 29.9* | 95.2 | x | -6.0
CCCn1c(Nc2ccccc2C)nc2ccccc21 | 95.4 | x | 88.9 | 94.8 | x | x
O=C(Nc1ccc(C(F)(F)F)cc1)c1cc(-c2cccnc2)nc2ccc(Br)cc12 | x | x | x | x | x | -1.0
O=C1Nc2ccccc2C(O)(C(=O)NCc2ccc3c(c2)OCO3)N1c1ccc(Cl)c(Cl)c1 (configuration not stated) | 94.5 | x | 95.0 | 84.6 | x | -3.0
CCC(c1nnnn1C(C)(C)C)N1CCN(c2cc(Cl)ccc2C)CC1 (configuration not stated) | 98.6 | 28.1 | 100.4 | 101.7 | 4.1 | -8.0
c1ccc(-c2nc(CSc3nnc(-c4cccs4)o3)cs2)cc1 | 96.2 | 63.3* | 75.7 | 95.8 | -5.8 | -28.0
CCOC(=O)c1cc(-c2ccncc2)nc2c1c(C)nn2C | 57.1 | 6.9 | 33.1* | 45.5 | 1.4 | 0.0
Cc1cc(C)c2oc(-c3cccc(NC(=O)c4ccc(F)cc4)c3)nc2c1 | 99.1 | x | 17.3* | 39.5 | x | -10.0
Cc1ccc2nc(SCC(=O)Nc3cc(C(F)(F)F)ccc3N3CCOCC3)[nH]c2c1 | 39.8* | x | 12.2* | 28.9* | x | -3.0
Cc1ccc(C)c(N2CCN(C(=O)c3ccc(NS(=O)(=O)c4c(C)noc4C)cc3)CC2)c1 | x | 80.2* | x | x | 7.9 | -18.0
Cc1cc2c(cc1C)CSC(c1c(O)ccc3ccccc13)SC2 | 67.3 | x | 1.6* | 1.7* | x | -4.0
O=C(COC(=O)C1=Cc2ccccc2OC1)NC1CCCC1 | x | x | x | x | x | 0.0
COc1ccc(-c2cc(-c3ccccc3O)[nH]n2)cc1 | 76.6 | x | 12.9* | 70.5 | x | 17.0
Cc1ccccc1OCc1nc(-c2ccc(NC(=O)c3ccc4c(c3)OCO4)cc2)no1 | 29.9* | 10.2 | 16.5* | 31.2 | 7.0 | -9.0
COc1ccc(NC(=O)c2ccco2)cc1NC(=O)c1cccnc1 | 105.0 | -6.0 | 90.4 | 95.7 | 7.0 | -1.0
Cc1ccc2nc(NC(=O)c3cccs3)sc2c1 | 88.4 | 18.7 | 41.5 | 99.9 | x | -7.0
CC1(C(=O)OCC(=O)c2c[nH]c3ccccc23)CC1(Cl)Cl (configuration not stated) | x | x | x | x | x | 15.0
CCc1nc(SCC(=O)NCc2ccc(F)cc2)c2c(=O)n(C)c(=O)n(C)c2n1 | 104.2 | x | 86.5 | 83.2 | x | 3.0
Cc1sc(NC(=O)c2ccco2)c(CN2CCN(c3ccccn3)CC2)c1C | 86.5 | 62.6* | 71.7 | 92.7 | 9.3 | -6.0
